Data reported in ChEMBL document CHEMBL4152184, “NB 06: From a simple lysosomotropic aSMase inhibitor to tools for elucidating the role of lysosomes in signaling apoptosis and LPS-induced inflammation” (Eur J Med Chem, 2018).
The source made the active and inactive calls. The rule behind the calls is not given here.

Columns and labels:
[1] = target: T1, Sphingomyelin phosphodiesterase (Homo sapiens) (UniProt P17405); test: Inhibition of TNFalpha-stimulated acid sphingomyelinase in human PBMC lysates at 2 to 50 uM preincubated for 30 mins followed by TNFalpha stimulation measured after 4 hrs by YO-PRO-1/Hoechst 33342 staining based assay
T1 sequence (whole entry): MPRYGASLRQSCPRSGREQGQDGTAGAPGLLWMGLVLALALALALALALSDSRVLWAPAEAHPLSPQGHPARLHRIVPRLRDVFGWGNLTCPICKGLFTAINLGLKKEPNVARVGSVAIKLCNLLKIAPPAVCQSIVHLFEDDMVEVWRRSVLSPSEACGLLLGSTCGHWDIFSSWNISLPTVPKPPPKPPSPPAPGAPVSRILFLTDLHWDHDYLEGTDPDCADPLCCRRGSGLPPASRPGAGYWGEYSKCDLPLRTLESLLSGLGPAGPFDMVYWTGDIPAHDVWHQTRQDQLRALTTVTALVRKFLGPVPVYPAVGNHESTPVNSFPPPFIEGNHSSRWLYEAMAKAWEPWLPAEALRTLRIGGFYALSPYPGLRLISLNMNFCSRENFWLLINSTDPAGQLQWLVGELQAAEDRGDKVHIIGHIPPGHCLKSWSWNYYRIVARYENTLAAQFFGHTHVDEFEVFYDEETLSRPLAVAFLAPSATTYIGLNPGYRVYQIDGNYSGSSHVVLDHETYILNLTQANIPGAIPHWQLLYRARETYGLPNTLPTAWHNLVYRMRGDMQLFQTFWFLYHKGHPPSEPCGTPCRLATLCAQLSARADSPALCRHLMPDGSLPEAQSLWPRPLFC

MONO-MAC-6 [2] = test: Downregulation of PTGS2 mRNA expression level in human MONO-MAC-6 cells at 5 uM incubated for 30 mins measured after 1 hr by oligonucleotide array hybridization assay relative to control; type: functional
How it was run: (§1)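 Total RNA was isolated, transcribed and labeled with DY-647 dye, then co-hybridized with DY-548-labeled cDNA from untreated cells on an inflammation oligonucleotide chip (780 gene probes). Differential expression >1.5 was taken as significant.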

MONO-MAC-6 [3] = test: Upregulation of IL23A mRNA expression level in LPS-stimulated human MONO-MAC-6 cells at 5 uM preincubated for 30 mins followed by LPS stimulation measured after 4 hrs by qRT-PCR method (reference value: 10.78); type: functional
MONO-MAC-6 [4] = test: Upregulation of CXCL2 mRNA expression level in LPS-stimulated human MONO-MAC-6 cells at 5 uM preincubated for 30 mins followed by LPS stimulation measured after 1 hr by qRT-PCR method (reference value: 1.29); type: functional
MONO-MAC-6 [5] = test: Downregulation of IL23A mRNA expression level in human MONO-MAC-6 cells at 5 uM incubated for 30 mins measured after 2 hrs by qRT-PCR method relative to control; type: functional
MONO-MAC-6 [6] = test: Downregulation of ICAM1 mRNA expression level in human MONO-MAC-6 cells at 5 uM incubated for 30 mins measured after 2 hrs by oligonucleotide array hybridization assay relative to control; type: functional; how it was run: as §1
MONO-MAC-6 [7] = test: Downregulation of CXCL2 mRNA expression level in human MONO-MAC-6 cells at 5 uM incubated for 30 mins measured after 2 hrs by qRT-PCR method relative to control; type: functional
MONO-MAC-6 [8] = test: Upregulation of ICAM1 mRNA expression level in LPS-stimulated human MONO-MAC-6 cells at 5 uM preincubated for 30 mins followed by LPS stimulation measured after 4 hrs by oligonucleotide array hybridization assay (reference value: 2.88); type: functional
MONO-MAC-6 [9] = test: Upregulation of CCL20 mRNA expression level in LPS-stimulated human MONO-MAC-6 cells at 5 uM preincubated for 30 mins followed by LPS stimulation measured after 1 hr by oligonucleotide array hybridization assay (reference value: 1.07); type: functional
MONO-MAC-6 [10] = test: Upregulation of PTX3 mRNA expression level in LPS-stimulated human MONO-MAC-6 cells at 5 uM preincubated for 30 mins followed by LPS stimulation measured after 4 hrs by oligonucleotide array hybridization assay (reference value: 4.65); type: functional
MONO-MAC-6 [11] = test: Downregulation of TNFalpha mRNA expression level in human MONO-MAC-6 cells at 5 uM incubated for 30 mins measured after 1 hr by qRT-PCR method relative to control; type: functional
MONO-MAC-6 [12] = test: Upregulation of CCL4 mRNA expression level in LPS-stimulated human MONO-MAC-6 cells at 5 uM preincubated for 30 mins followed by LPS stimulation measured after 2 hrs by oligonucleotide array hybridization assay (reference value: 5.78); type: functional
MONO-MAC-6 [13] = test: Downregulation of CXCL2 mRNA expression level in human MONO-MAC-6 cells at 5 uM incubated for 30 mins measured after 4 hrs by qRT-PCR method relative to control; type: functional
MONO-MAC-6 [14] = test: Downregulation of CXCL2 mRNA expression level in LPS-stimulated human MONO-MAC-6 cells at 5 uM preincubated for 30 mins followed by LPS stimulation measured after 6 hrs by oligonucleotide array hybridization assay (reference value: 9.41); type: functional; how it was run: as §1
MONO-MAC-6 [15] = test: Upregulation of TNFalpha mRNA expression level in LPS-stimulated human MONO-MAC-6 cells at 5 uM preincubated for 30 mins followed by LPS stimulation measured after 4 hrs by qRT-PCR method (reference value: 4.32); type: functional
MONO-MAC-6 [16] = test: Downregulation of TNFalpha mRNA expression level in human MONO-MAC-6 cells at 5 uM incubated for 30 mins measured after 2 hrs by qRT-PCR method relative to control; type: functional
MONO-MAC-6 [17] = test: Upregulation of CXCL10 mRNA expression level in LPS-stimulated human MONO-MAC-6 cells at 5 uM preincubated for 30 mins followed by LPS stimulation measured after 1 hr by oligonucleotide array hybridization assay (reference value: 1.18); type: functional
MONO-MAC-6 [18] = test: Downregulation of CXCL2 mRNA expression level in LPS-stimulated human MONO-MAC-6 cells at 5 uM preincubated for 30 mins followed by LPS stimulation measured after 6 hrs by qRT-PCR method (reference value: 5.22); type: functional
MONO-MAC-6 [19] = test: Downregulation of PTX3 mRNA expression level in human MONO-MAC-6 cells at 5 uM incubated for 30 mins measured after 1 hr by oligonucleotide array hybridization assay relative to control; type: functional; how it was run: as §1
MONO-MAC-6 [20] = test: Upregulation of CXCL3 mRNA expression level in LPS-stimulated human MONO-MAC-6 cells at 5 uM preincubated for 30 mins followed by LPS stimulation measured after 6 hrs by oligonucleotide array hybridization assay (reference value: 5.74); type: functional

COc1ccc(CCN(C)CCCn2c3ccccc3c3ccccc32)cc1
inhibition [1]: Active
fold change (FC) (MONO-MAC-6 [2]): 1.1
fold change (FC) (MONO-MAC-6 [3]): 1.71
fold change (FC) (MONO-MAC-6 [4]): 1.08
fold change (FC) (MONO-MAC-6 [5]): 1.24
fold change (FC) (MONO-MAC-6 [6]): 1.28
fold change (FC) (MONO-MAC-6 [7]): 1.27
fold change (FC) (MONO-MAC-6 [8]): 1.31
fold change (FC) (MONO-MAC-6 [9]): 1.03
fold change (FC) (MONO-MAC-6 [10]): 1.91
fold change (FC) (MONO-MAC-6 [11]): 1.83
fold change (FC) (MONO-MAC-6 [12]): 3.09
fold change (FC) (MONO-MAC-6 [13]): 1.845
fold change (FC) (MONO-MAC-6 [14]): 1.01
fold change (FC) (MONO-MAC-6 [15]): 1.37
fold change (FC) (MONO-MAC-6 [16]): 3.78
fold change (FC) (MONO-MAC-6 [17]): 1.69
fold change (FC) (MONO-MAC-6 [18]): 1.01
fold change (FC) (MONO-MAC-6 [19]): 1.48
fold change (FC) (MONO-MAC-6 [20]): 1.15
